Experimental data published in ChEMBL document CHEMBL1146219, “Synthesis and evaluation of novel radioiodinated benzamides for malignant melanoma” (J Med Chem, 2007).

Tests used:
Settings in all cases: in vivo
Lung [1] = assay: Biodistribution in lung of B16F0 tumor bearing C57BL/6J mouse at 0.37-0.74 MBq, iv after 1 hr; type: ADME, organism-based
In short: (§1)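 Female C57BL/6J mice (15-18 g) were given B16F0 cells subcutaneously in the left flank (0.1 mL of 3 × 10⁶ viable cells/mL in Ca²⁺/Mg²⁺-free PBS) at 6-7 weeks and used after ten days. [¹²³I]benzamide (0.37-0.74 MBq, 100 µL, saline) was injected via the tail vein. Groups of n = 5 were killed by CO₂ and cervical dislocation. Organs were weighed and γ-counted, and the carcass was counted too.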

[2] = Biodistribution in melanoma of B16F0 tumor bearing C57BL/6J mouse at 0.37-0.74 MBq, iv after 6 hrs; type: ADME, organism-based, B16-F0
In short: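 Female C57BL/6J mice (15-18 g) carrying s.c. B16F0 flank tumors (0.1 mL of 3 × 10⁶ viable cells per mL in Ca²⁺/Mg²⁺-free PBS, inoculated at 6-7 weeks, used 10 days later). [¹²³I]tracer 0.37-0.74 MBq in saline, 100 µL, tail-vein i.v. Groups of n = 5 killed at 1-72 h. Organs weighed and γ-counted, carcass activity also counted, values as %ID/g.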

Kidney [3] = assay: Biodistribution in kidney of B16F0 tumor bearing C57BL/6J mouse at 0.37-0.74 MBq, iv after 1 hr; type: ADME, organism-based; in short: as §1
Brain [4] = assay: Biodistribution in brain of B16F0 tumor bearing C57BL/6J mouse at 0.37-0.74 MBq, iv after 24 hrs; type: ADME, organism-based; in short: as §1
Blood [5] = assay: Biodistribution in blood of B16F0 tumor bearing C57BL/6J mouse at 0.37-0.74 MBq, iv after 6 hrs; type: ADME, organism-based; in short: as §1
Heart [6] = assay: Biodistribution in heart of B16F0 tumor bearing C57BL/6J mouse at 0.37-0.74 MBq, iv after 1 hr; type: ADME, organism-based; in short: as §1
Liver [7] = assay: Biodistribution in liver of B16F0 tumor bearing C57BL/6J mouse at 0.37-0.74 MBq, iv after 6 hrs; type: ADME, organism-based; in short: as §1
Kidney [8] = assay: Biodistribution in kidney of B16F0 tumor bearing C57BL/6J mouse at 0.37-0.74 MBq, iv after 6 hrs; type: ADME, organism-based; in short: as §1
Liver [9] = assay: Biodistribution in liver of B16F0 tumor bearing C57BL/6J mouse at 0.37-0.74 MBq, iv after 24 hrs; type: ADME, organism-based; in short: as §1
Lung [10] = assay: Biodistribution in lung of B16F0 tumor bearing C57BL/6J mouse at 0.37-0.74 MBq, iv after 6 hrs; type: ADME, organism-based; in short: as §1
Brain [11] = assay: Biodistribution in brain of B16F0 tumor bearing C57BL/6J mouse at 0.37-0.74 MBq, iv after 1 hr; type: ADME, organism-based; in short: as §1
Blood [12] = assay: Biodistribution in blood of B16F0 tumor bearing C57BL/6J mouse at 0.37-0.74 MBq, iv after 1 hr; type: ADME, organism-based; in short: as §1
[13] = Biodistribution in melanoma of B16F0 tumor bearing C57BL/6J mouse at 0.37-0.74 MBq, iv after 1 hr; type: ADME, organism-based, B16-F0; in short: as §1
Heart [14] = assay: Biodistribution in heart of B16F0 tumor bearing C57BL/6J mouse at 0.37-0.74 MBq, iv after 6 hrs; type: ADME, organism-based; in short: as §1
Brain [15] = assay: Biodistribution in brain of B16F0 tumor bearing C57BL/6J mouse at 0.37-0.74 MBq, iv after 6 hrs; type: ADME, organism-based; in short: as §1
Blood [16] = assay: Biodistribution in blood of B16F0 tumor bearing C57BL/6J mouse at 0.37-0.74 MBq, iv after 24 hrs; type: ADME, organism-based; in short: as §1
[17] = Biodistribution in melanoma of B16F0 tumor bearing C57BL/6J mouse at 0.37-0.74 MBq, iv after 24 hrs; type: ADME, organism-based, B16-F0; in short: as §1
Lung [18] = assay: Biodistribution in lung of B16F0 tumor bearing C57BL/6J mouse at 0.37-0.74 MBq, iv after 24 hrs; type: ADME, organism-based; in short: as §1
Liver [19] = assay: Biodistribution in liver of B16F0 tumor bearing C57BL/6J mouse at 0.37-0.74 MBq, iv after 1 hr; type: ADME, organism-based; in short: as §1
Heart [20] = assay: Biodistribution in heart of B16F0 tumor bearing C57BL/6J mouse at 0.37-0.74 MBq, iv after 24 hrs; type: ADME, organism-based; in short: as §1
Kidney [21] = assay: Biodistribution in kidney of B16F0 tumor bearing C57BL/6J mouse at 0.37-0.74 MBq, iv after 24 hrs; type: ADME, organism-based; in short: as §1

Drug uptake (Lung [1]) [% ID/g] | Drug uptake [2] [% ID/g] | Drug uptake (Kidney [3]) [% ID/g] | Drug uptake (Blood [5]) [% ID/g] | Drug uptake (Heart [6]) [% ID/g] | Drug uptake (Liver [7]) [% ID/g] | Drug uptake (Kidney [8]) [% ID/g] | Drug uptake (Liver [9]) [% ID/g] | Drug uptake (Lung [10]) [% ID/g] | Drug uptake (Brain [11]) [% ID/g] | Drug uptake (Blood [12]) [% ID/g] | Drug uptake [13] [% ID/g] | Drug uptake (Heart [14]) [% ID/g] | Drug uptake (Brain [15]) [% ID/g] | Drug uptake (Blood [16]) [% ID/g] | Drug uptake [17] [% ID/g] | Drug uptake (Lung [18]) [% ID/g] | Drug uptake (Liver [19]) [% ID/g] | Drug uptake (Heart [20]) [% ID/g] | Drug uptake (Kidney [21]) [% ID/g] | SMILES | further results
8.2 | 7.5 | 8.6 | 0.35 | 1.9 | 33 | 5.4 | 2.9 | 3.9 | 0.5 | 0.52 | 6.2 | 0.81 | 0.17 | 0.08 | 6.9 | 0.39 | 49.1 | 0.12 | 0.52 | CCCN(CCC)CCCCNC(=O)c1ccc([123I])cc1 | Drug uptake (Brain [4]): 0.04 % ID/g
4.5 | 8.8 | 6.8 | 1.2 | 2 | 0.73 | 0.76 | 0.1 | 0.82 | 1.3 | 1.9 | 7.1 | 0.4 | 0.11 | 0.06 | 3 | 0.09 | 6.8 | 0.07 | 0.06 | CCN(CC)CCNC(=O)c1ccccc1[123I] | Drug uptake (Brain [4]): 0.01 % ID/g
2.6 | 2.8 | 3.7 | 0.78 | 0.94 | 0.8 | 0.67 | 0.19 | 0.68 | 0.08 | 1.92 | 3.4 | 0.3 | 0.03 | 0.02 | 1.4 | 0.04 | 7.1 | 0.03 | 0.03 | COc1cc(NC(C)=O)c([123I])cc1C(=O)NCCCCN1CC2CCC1C2 (centres undefined) | –
2 | 3.4 | 3.26 | 0.47 | 0.64 | 1.3 | 0.46 | 0.45 | 0.45 | 0.04 | 0.84 | 3.4 | 0.28 | 0.02 | 0.05 | 2.2 | 0.04 | 6 | 0.06 | 0.05 | CCCCNCCCCNC(=O)c1cc([123I])c(NC(C)=O)cc1OC | –
0.67 | 3.6 | 1.3 | 0.49 | 0.42 | 1.2 | 0.49 | 0.28 | 0.38 | 0.05 | 0.77 | 5.4 | 0.19 | 0.02 | 0.01 | 1.7 | 0.03 | 2.3 | 0.04 | 0.06 | CCN(CC)CCNC(=O)c1cc([123I])c(NS(C)(=O)=O)cc1OC | –
1.5 | 6 | 5.7 | 0.68 | 0.84 | 1.5 | 0.69 | 0.42 | 0.5 | 0.07 | 1.3 | 5.5 | 0.3 | 0.03 | 0.02 | 3.7 | 0.06 | 9.5 | 0.07 | 0.06 | COc1cc(NC(C)=O)c([123I])cc1C(=O)NCCCCN(C)C(C)C | Drug uptake (Brain [4]): 0.07 % ID/g
1.7 | 6.8 | 14.1 | 1.1 | 0.93 | 1.8 | 1 | 0.64 | 0.8 | 0.07 | 1.7 | 8 | 0.49 | 0.05 | 0.15 | 5.1 | 0.14 | 7.3 | 0.14 | 0.18 | CCCN(CCC)CCCCNC(=O)c1cc([123I])c(NC(C)=O)cc1OC | Drug uptake (Brain [4]): 0.01 % ID/g
0.62 | 2.6 | 1.2 | 0.33 | 0.28 | 1.5 | 0.36 | 0.21 | 0.22 | 0.03 | 0.74 | 4.2 | 0.11 | – | 0.05 | 1.4 | 0.05 | 3.8 | 0.03 | 0.06 | CCN(CC)CCNC(=O)c1cc([123I])c(NS(=O)(=O)c2ccc(C)cc2)cc1OC | –
6.9 | 3.5 | 15.2 | 0.24 | 1.05 | 27 | 4.9 | 3.5 | 2.1 | 0.1 | 0.48 | 3.8 | 0.44 | 0.06 | 0.03 | 3.4 | 0.4 | 43.2 | 0.13 | 0.59 | O=C(NCCCCN1CC2CCC1C2)c1ccc([123I])cc1 (centres undefined) | Drug uptake (Brain [4]): 0.01 % ID/g
